# Columns and labels:
# [1] = test system: A549; experiment: Antiproliferative activity against human A549 cells assessed as inhibition of cell growth at 1.5 uM incubated for 48 hrs by MTT assay relative to control; format: functional; conditions: A549, 48 h, read-out: GI
# [2] = test system: A549; experiment: Antiproliferative activity against human A549 cells assessed as inhibition of cell growth incubated for 48 hrs by MTT assay; format: functional, cell-based; conditions: A549, 48 h
# Procedure, shortened: (§1)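 MTT read-out. Cells seeded at 5.0 × 10⁴ cells/ml and cultured 24 h, then exposed to the drug over a range of concentrations for 48 h, with matching DMSO as control. MTT (5 mg/ml) added for 4 h, supernatant removed, formazan dissolved in DMSO, OD read at 570 nm. Run in triplicate, mean ± SD (n = 3).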
# [3] = test system: MCF7; experiment: Antiproliferative activity against human MCF7 cells assessed as inhibition of cell growth incubated for 48 hrs by MTT assay; format: functional, cell-based; conditions: MCF7, 48 h; procedure, shortened: as §1
# [4] = test system: HOS; experiment: Antiproliferative activity against human HOS cells assessed as inhibition of cell growth incubated for 48 hrs by MTT assay; format: functional, cell-based; procedure, shortened: as §1
# [5] = test system: HepG2; experiment: Antiproliferative activity against human HepG2 cells assessed as inhibition of cell growth incubated for 48 hrs by MTT assay; format: functional, cell-based; conditions: HepG2, 48 h; procedure, shortened: as §1
SMILES,inhibition of growth at 1.5 µM [1],further results
CC1=C(O)C(=O)C=C2C1=CC=C1[C@@]2(C)CC[C@@]2(C)[C@@H]3C[C@](C)(C(=O)OCCOC(=O)/C=C(\C#N)c4ccc(C(F)(F)F)cc4)CC[C@]3(C)CC[C@]12C,33.3%,
CC1=C(O)C(=O)C=C2C1=CC=C1[C@@]2(C)CC[C@@]2(C)[C@@H]3C[C@](C)(C(=O)OCCCOC(=O)/C=C/c4ccccc4)CC[C@]3(C)CC[C@]12C,33.2%,
CC1=C(O)C(=O)C=C2C1=CC=C1[C@@]2(C)CC[C@@]2(C)[C@@H]3C[C@](C)(C(=O)OCCCCOC(=O)/C(C#N)=C/c4ccccc4)CC[C@]3(C)CC[C@]12C,16.2%,
CC1=C(O)C(=O)C=C2C1=CC=C1[C@@]2(C)CC[C@@]2(C)[C@@H]3C[C@](C)(C(=O)OCCCOC(=O)/C(C#N)=C/c4ccc(C(F)(F)F)cc4)CC[C@]3(C)CC[C@]12C,19.4%,
COc1ccc(/C(C#N)=C/C(=O)OC/C=C/COC(=O)[C@]2(C)CC[C@]3(C)CC[C@]4(C)C5=CC=C6C(=CC(=O)C(O)=C6C)[C@]5(C)CC[C@@]4(C)[C@@H]3C2)cc1,,IC50 [2]: 1340 nM; IC50 [3]: 1440 nM; IC50 [4]: 1790 nM; IC50 [5]: 2710 nM
CC1=C(O)C(=O)C=C2C1=CC=C1[C@@]2(C)CC[C@@]2(C)[C@@H]3C[C@](C)(C(=O)OCCCCOC(=O)/C=C/c4ccc(C(F)(F)F)cc4)CC[C@]3(C)CC[C@]12C,6.19%,
CC1=C(O)C(=O)C=C2C1=CC=C1[C@@]2(C)CC[C@@]2(C)[C@@H]3C[C@](C)(C(=O)OCCCCOC(=O)/C=C(\C#N)c4ccc(C(F)(F)F)cc4)CC[C@]3(C)CC[C@]12C,18.3%,
CC1=C(O)C(=O)C=C2C1=CC=C1[C@@]2(C)CC[C@@]2(C)[C@@H]3C[C@](C)(C(=O)OCCCOC(=O)/C=C(\C#N)c4ccc(C)cc4)CC[C@]3(C)CC[C@]12C,21.6%,
CC1=C(O)C(=O)C=C2C1=CC=C1[C@@]2(C)CC[C@@]2(C)[C@@H]3C[C@](C)(C(=O)OCCCOC(=O)/C(C#N)=C/c4ccccc4)CC[C@]3(C)CC[C@]12C,19.1%,
CC1=C(O)C(=O)C=C2C1=CC=C1[C@@]2(C)CC[C@@]2(C)[C@@H]3C[C@](C)(C(=O)OCCCCOC(=O)/C=C/c4ccc(F)cc4)CC[C@]3(C)CC[C@]12C,14.7%,
CC1=C(O)C(=O)C=C2C1=CC=C1[C@@]2(C)CC[C@@]2(C)[C@@H]3C[C@](C)(C(=O)OCCCOC(=O)/C(C#N)=C/c4ccc(C)cc4)CC[C@]3(C)CC[C@]12C,34.7%,
COc1ccc(/C=C(\C#N)C(=O)OCCCOC(=O)[C@]2(C)CC[C@]3(C)CC[C@]4(C)C5=CC=C6C(=CC(=O)C(O)=C6C)[C@]5(C)CC[C@@]4(C)[C@@H]3C2)cc1,18.6%,
CC1=C(O)C(=O)C=C2C1=CC=C1[C@@]2(C)CC[C@@]2(C)[C@@H]3C[C@](C)(C(=O)OCCOC(=O)/C=C/c4ccc(F)cc4)CC[C@]3(C)CC[C@]12C,27.7%,
CC1=C(O)C(=O)C=C2C1=CC=C1[C@@]2(C)CC[C@@]2(C)[C@@H]3C[C@](C)(C(=O)OCCCCOC(=O)/C(C#N)=C/c4ccc(C(F)(F)F)cc4)CC[C@]3(C)CC[C@]12C,7.85%,
CC1=C(O)C(=O)C=C2C1=CC=C1[C@@]2(C)CC[C@@]2(C)[C@@H]3C[C@](C)(C(=O)OCCCCOC(=O)/C(C#N)=C/c4ccc(C)cc4)CC[C@]3(C)CC[C@]12C,16.5%,
COc1ccc(/C=C/C(=O)OCCCCOC(=O)[C@]2(C)CC[C@]3(C)CC[C@]4(C)C5=CC=C6C(=CC(=O)C(O)=C6C)[C@]5(C)CC[C@@]4(C)[C@@H]3C2)cc1,20.6%,
COc1ccc(/C=C(\C#N)C(=O)OCCOC(=O)[C@]2(C)CC[C@]3(C)CC[C@]4(C)C5=CC=C6C(=CC(=O)C(O)=C6C)[C@]5(C)CC[C@@]4(C)[C@@H]3C2)cc1,16.6%,
CC1=C(O)C(=O)C=C2C1=CC=C1[C@@]2(C)CC[C@@]2(C)[C@@H]3C[C@](C)(C(=O)OCCCCOC(=O)/C=C/c4ccc(C)cc4)CC[C@]3(C)CC[C@]12C,19.9%,
CC1=C(O)C(=O)C=C2C1=CC=C1[C@@]2(C)CC[C@@]2(C)[C@@H]3C[C@](C)(C(=O)OCCOC(=O)/C=C/c4ccc(C)cc4)CC[C@]3(C)CC[C@]12C,28.6%,
CC1=C(O)C(=O)C=C2C1=CC=C1[C@@]2(C)CC[C@@]2(C)[C@@H]3C[C@](C)(C(=O)OCCCOC(=O)/C(C#N)=C/c4ccc(F)cc4)CC[C@]3(C)CC[C@]12C,25%,
CC1=C(O)C(=O)C=C2C1=CC=C1[C@@]2(C)CC[C@@]2(C)[C@@H]3C[C@](C)(C(=O)OCCOC(=O)/C=C/c4ccc(C(F)(F)F)cc4)CC[C@]3(C)CC[C@]12C,26%,
CC1=C(O)C(=O)C=C2C1=CC=C1[C@@]2(C)CC[C@@]2(C)[C@@H]3C[C@](C)(C(=O)OCCCCOC(=O)/C=C/c4ccccc4)CC[C@]3(C)CC[C@]12C,13.3%,

SMILES,inhibition of growth at 1.5 µM [1],further results
CC1=C(O)C(=O)C=C2C1=CC=C1[C@@]2(C)CC[C@@]2(C)[C@@H]3C[C@](C)(C(=O)OCCCCOC(=O)/C=C(\C#N)c4ccc(F)cc4)CC[C@]3(C)CC[C@]12C,32.1%,
CC1=C(O)C(=O)C=C2C1=CC=C1[C@@]2(C)CC[C@@]2(C)[C@@H]3C[C@](C)(C(=O)OC/C=C/COC(=O)/C=C(\C#N)c4ccc(F)cc4)CC[C@]3(C)CC[C@]12C,,IC50 [2]: 1840 nM; IC50 [3]: 1110 nM; IC50 [4]: 1330 nM; IC50 [5]: 2740 nM
CC1=C(O)C(=O)C=C2C1=CC=C1[C@@]2(C)CC[C@@]2(C)[C@@H]3C[C@](C)(C(=O)OCCCCOC(=O)/C=C(\C#N)c4ccccc4)CC[C@]3(C)CC[C@]12C,3.19%,
CC1=C(O)C(=O)C=C2C1=CC=C1[C@@]2(C)CC[C@@]2(C)[C@@H]3C[C@](C)(C(=O)OCCOC(=O)/C(C#N)=C/c4ccccc4)CC[C@]3(C)CC[C@]12C,24.3%,
CC1=C(O)C(=O)C=C2C1=CC=C1[C@@]2(C)CC[C@@]2(C)[C@@H]3C[C@](C)(C(=O)OCCCCOC(=O)/C=C(\C#N)c4ccc(C)cc4)CC[C@]3(C)CC[C@]12C,9.74%,
CC1=C(O)C(=O)C=C2C1=CC=C1[C@@]2(C)CC[C@@]2(C)[C@@H]3C[C@](C)(C(=O)OCCCOC(=O)/C=C/c4ccc(C(F)(F)F)cc4)CC[C@]3(C)CC[C@]12C,37.6%,
CC1=C(O)C(=O)C=C2C1=CC=C1[C@@]2(C)CC[C@@]2(C)[C@@H]3C[C@](C)(C(=O)OCCCOC(=O)/C=C/c4ccc(F)cc4)CC[C@]3(C)CC[C@]12C,37.6%,
CC1=C(O)C(=O)C=C2C1=CC=C1[C@@]2(C)CC[C@@]2(C)[C@@H]3C[C@](C)(C(=O)OCCCOC(=O)/C=C/c4ccc(C)cc4)CC[C@]3(C)CC[C@]12C,29.1%,
CC1=C(O)C(=O)C=C2C1=CC=C1[C@@]2(C)CC[C@@]2(C)[C@@H]3C[C@](C)(C(=O)OCCOC(=O)/C=C(\C#N)c4ccc(C)cc4)CC[C@]3(C)CC[C@]12C,20.4%,
CC1=C(O)C(=O)C=C2C1=CC=C1[C@@]2(C)CC[C@@]2(C)[C@@H]3C[C@](C)(C(=O)OCCOC(=O)/C(C#N)=C/c4ccc(C(F)(F)F)cc4)CC[C@]3(C)CC[C@]12C,16%,
CC1=C(O)C(=O)C=C2C1=CC=C1[C@@]2(C)CC[C@@]2(C)[C@@H]3C[C@](C)(C(=O)OCCOC(=O)/C=C/c4ccccc4)CC[C@]3(C)CC[C@]12C,23%,
CC1=C(O)C(=O)C=C2C1=CC=C1[C@@]2(C)CC[C@@]2(C)[C@@H]3C[C@](C)(C(=O)OCCCCOC(=O)/C(C#N)=C/c4ccc(F)cc4)CC[C@]3(C)CC[C@]12C,19%,
COC(=O)[C@]12CCC(C)(C)C[C@H]1[C@H]1C(=O)C=C3[C@@]4(C)C=C(C#N)C(=O)C(C)(C)[C@@H]4CC[C@@]3(C)[C@]1(C)CC2 [BARDOXOLONE METHYL],,IC50 [2]: 520 nM; IC50 [3]: 850 nM; IC50 [4]: 660 nM; IC50 [5]: 520 nM
COc1ccc(/C=C(\C#N)C(=O)OCCCCOC(=O)[C@]2(C)CC[C@]3(C)CC[C@]4(C)C5=CC=C6C(=CC(=O)C(O)=C6C)[C@]5(C)CC[C@@]4(C)[C@@H]3C2)cc1,3.07%,
CC1=C(O)C(=O)C=C2C1=CC=C1[C@@]2(C)CC[C@@]2(C)[C@@H]3C[C@](C)(C(=O)OC/C=C/COC(=O)/C=C(\C#N)c4ccccc4)CC[C@]3(C)CC[C@]12C,,IC50 [2]: 3540 nM; IC50 [3]: 2860 nM; IC50 [4]: 4780 nM; IC50 [5]: 3450 nM
COc1ccc(/C(C#N)=C/C(=O)OCCCCOC(=O)[C@]2(C)CC[C@]3(C)CC[C@]4(C)C5=CC=C6C(=CC(=O)C(O)=C6C)[C@]5(C)CC[C@@]4(C)[C@@H]3C2)cc1,9.57%,
CC1=C(O)C(=O)C=C2C1=CC=C1[C@@]2(C)CC[C@@]2(C)[C@@H]3C[C@](C)(C(=O)OCCCOC(=O)/C=C(\C#N)c4ccc(C(F)(F)F)cc4)CC[C@]3(C)CC[C@]12C,24.5%,
COc1ccc(/C=C/C(=O)OCCCOC(=O)[C@]2(C)CC[C@]3(C)CC[C@]4(C)C5=CC=C6C(=CC(=O)C(O)=C6C)[C@]5(C)CC[C@@]4(C)[C@@H]3C2)cc1,34.1%,
CC1=C(O)C(=O)C=C2C1=CC=C1[C@@]2(C)CC[C@@]2(C)[C@@H]3C[C@](C)(C(=O)OCCOC(=O)/C(C#N)=C/c4ccc(F)cc4)CC[C@]3(C)CC[C@]12C,26.1%,
CC1=C(O)C(=O)C=C2C1=CC=C1[C@@]2(C)CC[C@@]2(C)[C@@H]3C[C@](C)(C(=O)OCCOC(=O)/C(C#N)=C/c4ccc(C)cc4)CC[C@]3(C)CC[C@]12C,29.9%,
COc1ccc(/C=C/C(=O)OCCOC(=O)[C@]2(C)CC[C@]3(C)CC[C@]4(C)C5=CC=C6C(=CC(=O)C(O)=C6C)[C@]5(C)CC[C@@]4(C)[C@@H]3C2)cc1,35.3%,

# — ChEMBL document CHEMBL4376838, “Discovery of Novel Celastrol Derivatives as Hsp90-Cdc37 Interaction Disruptors with Antitumor Activity” (J Med Chem, 2019)
